Results from ChEMBL document CHEMBL1121608, “Modification of the 5' position of purine nucleosides. 2. Synthesis and some cardiovascular properties of adenosine-5'-(N-substituted)carboxamides” (J Med Chem, 1980).

Experiments:
Canis familiaris [1] = assay: Total time in minutes elapsed from the initiation of the change until return to the pretest value of blood pressure in coronary sinus of anesthetized dog at intravenous dosage of 0.01 mg/kg; assay type: functional, Canis lupus familiaris
Canis familiaris [2] = assay: Total time in minutes elapsed from the initiation of the change until return to the pretest value of blood pressure in coronary sinus of anesthetized dog at intravenous dosage of 0.1 mg/kg; assay type: functional, Canis lupus familiaris
Canis familiaris [3] = assay: Total time in minutes elapsed from the initiation of the change until return to the pretest value of heart rate in coronary sinus of anesthetized dog at intravenous dosage of 0.01 mg/kg; assay type: functional, Canis lupus familiaris
Canis familiaris [4] = assay: Total time in minutes elapsed from the initiation of the change until return to the pretest value of heart rate in coronary sinus of anesthetized dog at intravenous dosage of 0.1 mg/kg; assay type: functional, Canis lupus familiaris
Canis familiaris [5] = assay: Total time in minutes elapsed from the initiation of the change until return to the pretest value of oxygen partial pressure in coronary sinus of anesthetized dog at intravenous dosage of 0.01 mg/kg; assay type: functional, Canis lupus familiaris
Canis familiaris [6] = assay: Total time in minutes elapsed from the initiation of the change until return to the pretest value of oxygen partial pressure in coronary sinus of anesthetized dog at intravenous dosage of 0.1 mg/kg; assay type: functional, Canis lupus familiaris
Canis familiaris [7] = assay: Tested for percent increase in coronary sinus partial pressure of oxygen (PO2) in open chest anesthetized dog at intravenous dosage of 0.01 mg/kg; assay type: functional, Canis lupus familiaris
Canis familiaris [8] = assay: Tested for the percent increase in aortic blood pressure (BP) in open chest anesthetized dog at intravenous dosage of 0.01 mg/kg; assay type: functional, Canis lupus familiaris, Artery
Procedure, shortened: (§1)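 Open-chest anesthetized dogs, compound given iv at the stated dose. Aortic blood pressure is reported as the change from the control (pre-dose) value. Other set-up follows the group's earlier cardiovascular protocol.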

Canis familiaris [9] = assay: Tested for the percent increase in aortic blood pressure (BP) in open chest anesthetized dog at intravenous dosage of 0.10 mg/kg; assay type: functional, Canis lupus familiaris, Artery; settings: dose 0.1 mg/kg; procedure, shortened: as §1
Canis familiaris [10] = assay: tested for the percent increase in heart rate (HR) in open chest anesthetized dog at intravenous dosage of 0.10 mg/kg; assay type: functional, Canis lupus familiaris; settings: dose 0.1 mg/kg
Canis familiaris [11] = assay: Tested for the percent increase in coronary sinus partial pressure of oxygen (PO2) in open chest anesthetized dog at intravenous dosage of 0.10 mg/kg; assay type: functional, Canis lupus familiaris; settings: dose 0.1 mg/kg
[12] = Lethal dose in mice after intraperitoneal administration; assay type: toxicity, organism-based; settings: mouse, in vivo, ip
Procedure, shortened: (§2)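 Male and female mice, three per dose group, were given the compound by the stated route in increments of 0.5 log doses. The LD50 was estimated as an approximate value.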

[13] = Lethal dose in mice after peroral administration; assay type: toxicity, organism-based; settings: mouse, in vivo, po; procedure, shortened: as §2
Canis familiaris [14] = assay: Total time in minutes elapsed from the initiation of the change until return to the pretest value of blood pressure in coronary sinus of anesthetized dog at intravenous dosage of 1.00 mg/kg; assay type: functional, Canis lupus familiaris
Canis familiaris [15] = assay: Total time in minutes elapsed from the initiation of the change until return to the pretest value of heart rate in coronary sinus of anesthetized dog at intravenous dosage of 1 mg/kg; assay type: functional, Canis lupus familiaris
Canis familiaris [16] = assay: Total time in minutes elapsed from the initiation of the change until return to the pretest value of oxygen partial pressure in coronary sinus of anesthetized dog at intravenous dosage of 1 mg/kg; assay type: functional, Canis lupus familiaris
Procedure, shortened: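 Open-chest anesthetized dogs given compound by intravenous injection. Coronary sinus PO2 was monitored, and duration was the total time in minutes from the onset of the change until return to the pretest value.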

Canis familiaris [17] = assay: Tested for percent increase in coronary sinus partial pressure of oxygen (PO2) in open chest anesthetized dog at intravenous dosage of 1.00 mg/kg; assay type: functional, Canis lupus familiaris
Canis familiaris [18] = assay: Tested for the percent increase in aortic blood pressure (BP) in open chest anesthetized dog at intravenous dosage of 1.00 mg/kg; assay type: functional, Canis lupus familiaris, Artery; procedure, shortened: as §1
Canis familiaris [19] = assay: Total time in minutes elapsed from the initiation of the change until return to the pretest value of blood pressure in coronary sinus of anesthetized dog at intravenous dosage of 1 mg/kg; assay type: functional, Canis lupus familiaris
Canis familiaris [20] = assay: tested for the percent increase in heart rate (HR) in open chest anesthetized dog at intravenous dosage of 1 mg/kg; assay type: functional, Canis lupus familiaris
Canis familiaris [21] = assay: tested for the percent increase in aortic blood pressure (BP) in open chest anesthetized dog at intravenous dosage of 1 mg/kg; assay type: functional, Canis lupus familiaris, Artery
Procedure, shortened: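 Open-chest anesthetized dogs received intravenous doses. Aortic blood pressure was recorded as the change from control.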

Canis familiaris [22] = assay: tested for percent increase in coronary sinus partial pressure of oxygen (PO2) in open chest anesthetized dog at intravenous dosage of 1 mg/kg; assay type: functional, Canis lupus familiaris
Mus musculus [23] = assay: Tested for the lethal dose in mice after administration intraperitoneally; assay type: functional; settings: ip; procedure, shortened: as §2
Mus musculus [24] = assay: Tested for the lethal dose in mice after administration perorally; assay type: functional; settings: po; procedure, shortened: as §2
Canis familiaris [25] = assay: Total time in minutes elapsed from the initiation of the change until return to the pretest value of blood pressure in coronary sinus of anesthetized dog at intravenous dosage of 0.001 mg/kg; assay type: functional, Canis lupus familiaris
Canis familiaris [26] = assay: Total time in minutes elapsed from the initiation of the change until return to the pretest value of heart rate in coronary sinus of anesthetized dog at intravenous dosage of 0.001 mg/kg; assay type: functional, Canis lupus familiaris
Canis familiaris [27] = assay: Total time in minutes elapsed from the initiation of the change until return to the pretest value of oxygen partial pressure in coronary sinus of anesthetized dog at intravenous dosage of 0.001 mg/kg; assay type: functional, Canis lupus familiaris
Canis familiaris [28] = assay: Tested for percent increase in coronary sinus partial pressure of oxygen (PO2) in open chest anesthetized dog at intravenous dosage of 0.001 mg/kg; assay type: functional, Canis lupus familiaris
Canis familiaris [29] = assay: Tested for the percent increase in aortic blood pressure (BP) in open chest anesthetized dog at intravenous dosage of 0.001 mg/kg; assay type: functional, Canis lupus familiaris, Artery; procedure, shortened: as §1
Canis familiaris [30] = assay: Total time in minutes elapsed from the initiation of the change until return to the pretest value of oxygen partial pressure in coronary sinus of anesthetized dog at intravenous dosage of 0.10 mg/kg; assay type: functional, Canis lupus familiaris; settings: dose 0.1 mg/kg
Canis familiaris [31] = assay: Tested for the percent increase in coronary sinus partial pressure of oxygen (PO2) in open chest anesthetized dog at intravenous dosage of 1.00 mg/kg; assay type: functional, Canis lupus familiaris
Canis familiaris [32] = assay: tested for percent increase in coronary sinus partial pressure of oxygen (PO2) in open chest anesthetized dog at intravenous dosage of 0.10 mg/kg; assay type: functional, Canis lupus familiaris; settings: dose 0.1 mg/kg

## CONC(=O)[C@H]1O[C@@H](n2cnc3c(N)ncnc32)[C@H](O)[C@@H]1O
Canis familiaris [1]
  Duration: 41 min
Canis familiaris [2]
  Duration: 90 min
Canis familiaris [3]
  Duration: 60 min
Canis familiaris [4]
  Duration: 10 min
Canis familiaris [5]
  Duration: 60 min
Canis familiaris [6]
  Duration: 90 min
Canis familiaris [7]
  PO2: 157%
Canis familiaris [8]
  BP: 9%
Canis familiaris [9]
  BP: 39%
Canis familiaris [10]
  HR: 2%
Canis familiaris [11]
  PO2: 143%
[12]
  LD50: 20 mg/kg
[13]
  LD50: 50 mg/kg

## CNC(=O)[C@H]1O[C@@H](n2cnc3c(N)ncnc32)[C@H](O)[C@@H]1O
Canis familiaris [1]
  Duration: 60 min
Canis familiaris [2]
  Duration: 240 min
Canis familiaris [3]
  Duration: 240 min
Canis familiaris [5]
  Duration: 14 min
Canis familiaris [6]
  Duration: 240 min
Canis familiaris [7]
  PO2: 105%
Canis familiaris [11]
  PO2: 215%
[12]
  LD50: 5 mg/kg
[13]
  LD50: 20 mg/kg

## CN(C)C(=O)[C@H]1OC(n2cnc3c(N)ncnc32)[C@H](O)[C@@H]1O (some centres undefined)
Canis familiaris [14]
  Duration: 0 min
Canis familiaris [15]
  Duration: 0 min
Canis familiaris [16]
  Duration: 0 min
Canis familiaris [17]
  PO2: 0%
Canis familiaris [18]
  BP: 0%
[12]
  LD50: 50 mg/kg
[13]
  LD50: 1000 mg/kg

## Nc1ncnc2c1ncn2C1O[C@H](C(=O)NCc2ccccc2)[C@@H](O)[C@H]1O (some centres undefined)
Canis familiaris [19]
  Duration: 60 min
Canis familiaris [15]
  Duration: 24 min
Canis familiaris [16]
  Duration: 60 min
Canis familiaris [20]
  HR: 13%
Canis familiaris [21]
  BP: 5 mmHg
Canis familiaris [22]
  PO2: 48%
Mus musculus [23]
  LD50: 200 mg/kg
Mus musculus [24]
  LD50: > 1000 mg/kg

## CCNC(=O)[C@H]1OC(n2cnc3c(N)[n+]([O-])cnc32)[C@H](O)[C@@H]1O (some centres undefined)
Canis familiaris [25]
  Duration: 120 min
Canis familiaris [26]
  Duration: 120 min
Canis familiaris [27]
  Duration: 120 min
Canis familiaris [28]
  PO2: 37%
Canis familiaris [29]
  BP: 27 mmHg

## CCOCCNC(=O)[C@H]1OC(n2cnc3c(N)ncnc32)[C@H](O)[C@@H]1O (some centres undefined)
Canis familiaris [2]
  Duration: 1 min
Canis familiaris [19]
  Duration: 120 min
Canis familiaris [3]
  Duration: 0 min
Canis familiaris [15]
  Duration: 120 min
Canis familiaris [30]
  Duration: 6 min
Canis familiaris [16]
  Duration: 120 min
Canis familiaris [8]
  BP: 8%
Canis familiaris [18]
  BP: 15%
Canis familiaris [31]
  PO2: 135%
[12]
  LD50: 50 mg/kg
[13]
  LD50: > 1000 mg/kg

## CCCCNC(=O)[C@H]1OC(n2cnc3c(N)ncnc32)[C@H](O)[C@@H]1O (some centres undefined)
Canis familiaris [2]
  Duration: 40 min
Canis familiaris [4]
  Duration: 40 min
Canis familiaris [6]
  Duration: 30 min
Canis familiaris [9]
  BP: 5%
Canis familiaris [10]
  HR: 16%
Canis familiaris [32]
  PO2: 30%
